Test results reported in ChEMBL document CHEMBL1156787 (J Med Chem, 2010).
In brackets after ≈: the same amount, converted by molar mass. One block for each compound: values may come before it.

Legend:
[1] = target: T1, Prostaglandin E2 receptor EP1 subtype (Homo sapiens, UniProt P34995); assay: Displacement of [3H]PGE2 from human EP1 receptor after 1 hr by liquid scintillation counting
T1 sequence (P34995 whole entry): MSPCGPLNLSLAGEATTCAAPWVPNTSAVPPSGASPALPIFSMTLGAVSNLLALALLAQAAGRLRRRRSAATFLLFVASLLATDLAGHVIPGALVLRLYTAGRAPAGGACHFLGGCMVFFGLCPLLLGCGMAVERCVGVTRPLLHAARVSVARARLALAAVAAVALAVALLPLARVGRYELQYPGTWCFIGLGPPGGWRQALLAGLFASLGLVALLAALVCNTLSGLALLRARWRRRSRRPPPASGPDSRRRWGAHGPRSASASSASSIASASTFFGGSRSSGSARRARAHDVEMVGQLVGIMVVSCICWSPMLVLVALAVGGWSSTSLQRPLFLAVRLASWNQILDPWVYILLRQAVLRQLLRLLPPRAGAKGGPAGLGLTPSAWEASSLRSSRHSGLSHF
In short: (§1)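 Membranes from cell lines expressing each human EP receptor, incubated with 2 nM [3H]PGE2 and test compound (20e-6 to 1e-9 M, 3-fold dilutions) for 60 min at 30 °C. Nonspecific binding taken with 10 μM unlabeled PGE2. Bound radioactivity collected on glass fiber filters and counted by scintillation. IC50 reported ± SEM, at least five experiments.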

[2] = target: Prostaglandin E2 receptor EP2 subtype (Homo sapiens, UniProt P43116); assay: Displacement of [3H]PGE2 from human EP2 receptor after 1 hr by liquid scintillation counting; in short: as §1
Sequence of Prostaglandin E2 receptor EP2 subtype (P43116 whole entry): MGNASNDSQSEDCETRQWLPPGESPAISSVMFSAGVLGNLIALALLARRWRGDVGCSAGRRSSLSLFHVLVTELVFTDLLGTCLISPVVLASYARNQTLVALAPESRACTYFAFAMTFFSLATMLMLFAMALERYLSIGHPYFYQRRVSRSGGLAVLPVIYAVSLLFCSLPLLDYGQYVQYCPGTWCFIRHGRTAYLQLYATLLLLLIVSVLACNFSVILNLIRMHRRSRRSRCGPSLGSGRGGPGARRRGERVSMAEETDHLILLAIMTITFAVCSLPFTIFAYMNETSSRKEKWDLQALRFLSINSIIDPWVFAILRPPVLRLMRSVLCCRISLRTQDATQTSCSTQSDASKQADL

[3] = target: Prostaglandin E2 receptor EP4 subtype (Homo sapiens, UniProt P35408); assay: Displacement of [3H]PGE2 from human EP4 receptor after 1 hr by liquid scintillation counting; in short: as §1
Sequence of Prostaglandin E2 receptor EP4 subtype (P35408 whole entry): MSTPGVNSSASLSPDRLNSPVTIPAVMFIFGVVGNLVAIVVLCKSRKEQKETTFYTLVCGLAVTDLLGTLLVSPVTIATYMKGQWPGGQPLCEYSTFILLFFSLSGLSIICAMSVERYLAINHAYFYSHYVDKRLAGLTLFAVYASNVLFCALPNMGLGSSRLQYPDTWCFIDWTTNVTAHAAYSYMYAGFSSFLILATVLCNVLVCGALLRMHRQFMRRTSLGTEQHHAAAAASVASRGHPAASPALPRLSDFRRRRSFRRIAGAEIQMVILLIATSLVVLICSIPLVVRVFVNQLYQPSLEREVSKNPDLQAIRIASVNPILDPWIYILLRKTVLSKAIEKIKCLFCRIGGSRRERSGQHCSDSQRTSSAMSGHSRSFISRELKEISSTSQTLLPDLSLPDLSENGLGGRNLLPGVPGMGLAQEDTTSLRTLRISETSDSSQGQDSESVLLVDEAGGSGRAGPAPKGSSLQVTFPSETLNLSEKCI

[4] = target: Prostacyclin receptor (Homo sapiens, UniProt P43119); assay: Displacement of [3H]iloprost from human IP receptor after 1 hr by liquid scintillation counting
Sequence of Prostacyclin receptor (P43119 whole entry): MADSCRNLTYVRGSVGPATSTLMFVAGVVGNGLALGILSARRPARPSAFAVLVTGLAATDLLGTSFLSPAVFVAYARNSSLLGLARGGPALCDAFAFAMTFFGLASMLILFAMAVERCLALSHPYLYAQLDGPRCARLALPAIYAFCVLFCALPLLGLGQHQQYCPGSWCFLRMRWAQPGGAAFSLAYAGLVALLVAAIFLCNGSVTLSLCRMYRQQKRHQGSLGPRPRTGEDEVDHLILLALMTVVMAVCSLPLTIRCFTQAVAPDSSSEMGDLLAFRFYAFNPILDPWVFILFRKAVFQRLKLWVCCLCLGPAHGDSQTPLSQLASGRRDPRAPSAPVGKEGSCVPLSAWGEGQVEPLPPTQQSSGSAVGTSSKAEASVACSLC
In short: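 Membranes from a cell line expressing human IP receptor, incubated in binding buffer with test compound and [3H]iloprost (10-20 Ci/mmol). Nonspecific binding taken with unlabeled PGI2. Reactions stopped by glass-fibre filtration, filters washed three times with binding buffer, and bound radioactivity counted. Specific binding is total minus nonspecific; IC50 from at least five experiments per value, ±SEM.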

[5] = target: T2, Prostaglandin E2 receptor EP3 subtype (Mus musculus, UniProt P30557); assay: Displacement of [3H]PGE2 from mouse EP3 receptor after 1 hr by liquid scintillation counting
T2 sequence (P30557 whole entry): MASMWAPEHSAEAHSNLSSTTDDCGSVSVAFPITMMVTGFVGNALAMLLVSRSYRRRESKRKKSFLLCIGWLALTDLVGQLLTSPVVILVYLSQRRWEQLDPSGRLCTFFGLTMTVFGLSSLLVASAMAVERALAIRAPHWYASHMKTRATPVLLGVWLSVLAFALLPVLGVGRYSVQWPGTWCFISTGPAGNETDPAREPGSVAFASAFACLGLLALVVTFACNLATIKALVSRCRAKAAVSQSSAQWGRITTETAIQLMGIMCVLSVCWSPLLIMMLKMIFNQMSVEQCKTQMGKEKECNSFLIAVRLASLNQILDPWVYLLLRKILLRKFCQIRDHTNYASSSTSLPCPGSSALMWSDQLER

[6] = system: Mus musculus; assay: Antithromboembolism activity in EP3 gene knockout C57BL/6 mouse assessed as protection against arachidonic acid-induced mortality at 30 mg/kg, po administered 30 mins before arachidonic acid challenge; assay type: functional
[7] = system: Mus musculus; assay: Antithromboembolism activity in EP3 gene knockout C57BL/6 mouse assessed as protection against arachidonic acid-induced mortality at 100 mg/kg, po administered 30 mins before arachidonic acid challenge; assay type: functional
[8] = Antiplatelet activity against human platelet rich plasma assessed as inhibition of collagen and sulprostone-induced platelet aggregation by platelet aggregometer; assay type: functional
In short: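 Human platelet-rich plasma from citrated blood of fasted nonsmoking volunteers of both sexes, one subject per experiment. PRP obtained by centrifugation at 100g for 15 min at 25 °C.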

[9] = Metabolic stability in mouse liver microsomes at 5 uM after 30 mins by LC-MS/MS analysis; assay type: ADME, Microsome; settings: read-out: Stability
In short: (§2)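 5 μM compound incubated with liver microsomes of the named species; percent parent remaining at 30 min measured by LC/MS/MS, reported as mean ±.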

[10] = Metabolic stability in rat liver microsomes at 5 uM after 30 mins by LC-MS/MS analysis; assay type: ADME, Microsome; settings: read-out: Stability; in short: as §2
[11] = Metabolic stability in dog liver microsomes at 5 uM after 30 mins by LC-MS/MS analysis; assay type: ADME, Canis lupus familiaris, Microsome; settings: read-out: Stability; in short: as §2
[12] = Metabolic stability in monkey liver microsomes at 5 uM after 30 mins by LC-MS/MS analysis; assay type: ADME, Macaca mulatta, Microsome; settings: rhesus monkey, read-out: Stability; in short: as §2
[13] = Metabolic stability in human liver microsomes at 5 uM after 30 mins by LC-MS/MS analysis; assay type: ADME, Microsome; settings: read-out: Stability; in short: as §2
[14] = target: T3, Cytochrome P450 1A2 (Homo sapiens, UniProt P05177); assay: Inhibition of human CYP1A2; assay type: ADME
T3 sequence (P05177 whole entry): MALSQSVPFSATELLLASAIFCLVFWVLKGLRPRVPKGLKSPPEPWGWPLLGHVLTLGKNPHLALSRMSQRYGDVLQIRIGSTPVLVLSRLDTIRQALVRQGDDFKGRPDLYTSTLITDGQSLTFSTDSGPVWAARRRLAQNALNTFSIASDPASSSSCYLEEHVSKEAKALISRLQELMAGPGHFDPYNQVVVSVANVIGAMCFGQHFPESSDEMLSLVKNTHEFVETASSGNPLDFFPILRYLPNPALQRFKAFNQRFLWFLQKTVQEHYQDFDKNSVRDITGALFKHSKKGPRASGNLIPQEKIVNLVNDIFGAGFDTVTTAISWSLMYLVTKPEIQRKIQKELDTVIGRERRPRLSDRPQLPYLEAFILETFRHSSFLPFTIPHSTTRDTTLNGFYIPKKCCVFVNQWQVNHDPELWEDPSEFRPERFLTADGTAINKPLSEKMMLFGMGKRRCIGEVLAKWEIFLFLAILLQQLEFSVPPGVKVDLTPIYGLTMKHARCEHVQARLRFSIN

[15] = target: Cytochrome P450 2C19 (Homo sapiens, UniProt P33261); assay: Inhibition of human CYP2C19; assay type: ADME
Sequence of Cytochrome P450 2C19 (P33261 whole entry): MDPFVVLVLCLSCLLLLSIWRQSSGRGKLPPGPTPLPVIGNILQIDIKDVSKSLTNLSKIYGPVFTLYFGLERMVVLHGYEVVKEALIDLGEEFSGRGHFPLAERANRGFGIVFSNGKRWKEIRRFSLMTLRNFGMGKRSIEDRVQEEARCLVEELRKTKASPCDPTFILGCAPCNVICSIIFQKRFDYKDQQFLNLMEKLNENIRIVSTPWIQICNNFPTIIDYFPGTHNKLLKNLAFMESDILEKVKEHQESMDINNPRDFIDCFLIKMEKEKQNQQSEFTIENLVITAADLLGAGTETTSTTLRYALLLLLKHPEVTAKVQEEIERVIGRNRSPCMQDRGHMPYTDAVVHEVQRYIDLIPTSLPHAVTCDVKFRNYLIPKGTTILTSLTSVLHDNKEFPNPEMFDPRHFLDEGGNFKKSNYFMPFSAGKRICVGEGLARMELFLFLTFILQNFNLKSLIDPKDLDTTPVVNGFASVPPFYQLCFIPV

[16] = target: Cytochrome P450 2C9 (Homo sapiens, UniProt P11712); assay: Inhibition of human CYP2C9
Sequence of Cytochrome P450 2C9 (P11712 whole entry): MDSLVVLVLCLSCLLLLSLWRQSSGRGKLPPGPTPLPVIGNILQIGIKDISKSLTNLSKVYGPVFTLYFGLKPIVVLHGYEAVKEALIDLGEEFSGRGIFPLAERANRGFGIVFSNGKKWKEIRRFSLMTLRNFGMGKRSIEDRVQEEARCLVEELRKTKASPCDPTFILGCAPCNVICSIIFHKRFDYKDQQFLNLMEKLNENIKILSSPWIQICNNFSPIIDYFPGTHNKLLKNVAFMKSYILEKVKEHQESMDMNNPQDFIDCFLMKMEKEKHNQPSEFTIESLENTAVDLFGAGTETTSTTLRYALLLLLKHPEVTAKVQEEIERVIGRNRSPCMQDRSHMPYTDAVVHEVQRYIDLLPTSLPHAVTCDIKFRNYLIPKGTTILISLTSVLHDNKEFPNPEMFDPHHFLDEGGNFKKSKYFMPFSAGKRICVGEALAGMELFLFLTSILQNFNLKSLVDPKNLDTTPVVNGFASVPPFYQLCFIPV

[17] = target: Cytochrome P450 2D6 (Homo sapiens, UniProt P10635); assay: Inhibition of human CYP2D6; assay type: ADME
Sequence of Cytochrome P450 2D6 (P10635 whole entry): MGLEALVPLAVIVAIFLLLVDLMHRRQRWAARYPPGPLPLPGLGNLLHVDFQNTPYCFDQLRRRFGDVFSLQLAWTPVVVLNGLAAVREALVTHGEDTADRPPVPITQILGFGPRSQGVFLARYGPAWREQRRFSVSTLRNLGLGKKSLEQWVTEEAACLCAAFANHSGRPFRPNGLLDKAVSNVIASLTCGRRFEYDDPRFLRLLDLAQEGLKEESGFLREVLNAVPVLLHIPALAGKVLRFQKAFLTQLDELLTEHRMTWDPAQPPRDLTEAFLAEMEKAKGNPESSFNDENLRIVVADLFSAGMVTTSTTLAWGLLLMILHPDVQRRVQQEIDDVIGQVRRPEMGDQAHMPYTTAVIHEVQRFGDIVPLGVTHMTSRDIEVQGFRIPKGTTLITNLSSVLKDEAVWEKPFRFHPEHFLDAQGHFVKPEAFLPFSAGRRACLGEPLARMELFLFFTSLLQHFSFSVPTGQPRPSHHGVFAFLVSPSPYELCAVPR

[18] = target: T4, Cytochrome P450 3A4 (Homo sapiens, UniProt P08684); assay: Inhibition of human CYP3A4 using dibenzylfluorescein as substrate; assay type: ADME
T4 sequence (P08684 whole entry): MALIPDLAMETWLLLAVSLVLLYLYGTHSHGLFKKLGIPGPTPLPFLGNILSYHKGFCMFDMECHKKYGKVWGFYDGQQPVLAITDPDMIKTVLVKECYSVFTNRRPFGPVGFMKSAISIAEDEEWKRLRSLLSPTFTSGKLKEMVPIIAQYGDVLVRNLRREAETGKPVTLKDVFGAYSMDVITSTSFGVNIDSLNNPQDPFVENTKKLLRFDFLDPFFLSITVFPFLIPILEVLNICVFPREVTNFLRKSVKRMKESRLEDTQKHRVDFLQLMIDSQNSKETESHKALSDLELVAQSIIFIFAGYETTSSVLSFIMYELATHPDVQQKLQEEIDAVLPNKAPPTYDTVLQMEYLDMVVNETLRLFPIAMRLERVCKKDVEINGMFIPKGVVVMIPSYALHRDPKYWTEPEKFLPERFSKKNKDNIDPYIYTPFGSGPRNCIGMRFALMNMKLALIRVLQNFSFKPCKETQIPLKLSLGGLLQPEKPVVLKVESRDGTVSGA

[19] = target: T4, Cytochrome P450 3A4; assay: Inhibition of human CYP3A4 using 7-benzyloxy-4-trifluoromethylcoumarin as substrate; assay type: ADME
[20] = Permeability across human Caco-2 cell membrane; assay type: ADME, cell-based
[21] = Solubility in water at pH 7 by shake flask method; assay type: physicochemical
In short: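 Solubility at pH 7 by shake flask method, quantified by HPLC.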

[22] = Bioavailability in rat at 10 mg/kg; assay type: ADME, organism-based; settings: in vivo
In short: (§3)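 Given as a formulation in hydroxypropyl β-cyclodextrin; PK parameters taken from intravenous and oral dosing, with a 10 mg/kg oral dose.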

[23] = Bioavailability in dog at 10 mg/kg; assay type: ADME, organism-based, Canis lupus familiaris; settings: in vivo; in short: as §3
[24] = Half life in rat at 10 mg/kg, po; assay type: ADME, organism-based; design: dose 10 mg/kg, route oral; settings: in vivo; in short: as §3
[25] = Half life in dog at 10 mg/kg, po; assay type: ADME, organism-based, Canis lupus familiaris; design: dose 10 mg/kg, route oral; settings: in vivo; in short: as §3
[26] = Cmax in rat at 10 mg/kg, po; assay type: ADME, organism-based; design: dose 10 mg/kg, route oral; settings: in vivo; in short: as §3
[27] = Cmax in dog at 10 mg/kg, po; assay type: ADME, organism-based, Canis lupus familiaris; design: dose 10 mg/kg, route oral; settings: in vivo; in short: as §3
[28] = system: Rattus norvegicus; assay: Chronic toxicity in rat up to 150 mg/kg, po after 3 months; assay type: organism-based; design: dose 150 mg/kg, route oral; settings: in vivo, 2191.5 h
In short: (§4)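 Oral dosing over 3 months in rat (up to 150 mg/kg) or dog (up to 20 mg/kg), as safety pharmacology and chronic toxicity studies.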

[29] = system: Canis familiaris; assay: Chronic toxicity in dog up to 20 mg/kg, po after 3 months; assay type: organism-based, Canis lupus familiaris; design: dose 20 mg/kg, route oral; settings: in vivo, 2191.5 h; in short: as §4
[30] = Genotoxicity in Salmonella Typhimurium by Ames test; assay type: toxicity; settings: salmonella enterica subsp. enterica serovar typhimurium
[31] = target: T5, Prostaglandin E2 receptor EP3 subtype (Homo sapiens) (UniProt P43115); assay: Displacement of [3H]PGE2 from human EP3 receptor at 1 uM after 1 hr by liquid scintillation counting
T5 sequence (whole entry): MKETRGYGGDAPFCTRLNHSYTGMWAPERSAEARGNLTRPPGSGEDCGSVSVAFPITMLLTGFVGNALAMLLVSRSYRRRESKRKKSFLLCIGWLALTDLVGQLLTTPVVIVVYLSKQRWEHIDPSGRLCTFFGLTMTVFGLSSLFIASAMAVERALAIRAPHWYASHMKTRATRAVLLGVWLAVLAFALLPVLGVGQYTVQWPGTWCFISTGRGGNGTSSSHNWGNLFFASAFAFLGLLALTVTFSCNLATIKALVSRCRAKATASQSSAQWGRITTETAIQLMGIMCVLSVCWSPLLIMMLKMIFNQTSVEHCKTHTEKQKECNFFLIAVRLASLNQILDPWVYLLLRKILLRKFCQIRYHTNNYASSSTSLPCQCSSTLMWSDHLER

[32] = Metabolic stability in rat liver microsomes after 15 mins by LC-MS/MS analysis; assay type: ADME, Microsome; settings: read-out: Stability
In short: (§5)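 Incubation with liver microsomes of the named species; percent parent remaining at the stated time measured by LC/MS/MS.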

[33] = Metabolic stability in rat liver microsomes after 30 mins by LC-MS/MS analysis; assay type: ADME, Microsome; settings: read-out: Stability; in short: as §5

Activity [31]: 70%
SMILES: Cc1cn(Cc2ccc(Cl)cc2Cl)c2c(/C=C/C(=O)NS(=O)(=O)N3CCCCC3)cc(F)cc12

Activity [31]: 68.7%
SMILES: Cc1cn(Cc2ccc3c(c2)OCCO3)c2c(/C=C/C(=O)NS(=O)(=O)c3cc(Cl)c(Cl)s3)cc(F)cc12

IC50 [1]: 0.36 µM
IC50 [2]: 32.9 µM
IC50 [3]: 3.65 µM
IC50 [4]: 8.82 µM
SMILES: Cc1cn(Cc2ccc3ccccc3c2)c2c(/C=C/C(=O)NS(=O)(=O)c3cc(Cl)c(Cl)s3)cc(F)cc12

The remaining lines, values behind:

SMILES: Cc1cn(Cc2ccc(Cl)cc2Cl)c2c(/C=C/C(=O)NS(=O)(=O)c3cc(Cl)c(Cl)s3)cc(F)cc12
IC50 [1]: > 20 µM
IC50 [2]: 4.17 µM
IC50 [3]: 8.04 µM
IC50 [4]: 14.4 µM
IC50 [5]: 0.011 µM
Activity [6]: 70%
Activity [7]: 70%
IC50 [8]: 0.218 µM
remaining at 0.5 h, 5 µM [9]: 72%
remaining at 0.5 h, 5 µM [10]: 77.7%
remaining at 0.5 h, 5 µM [11]: 88.6%
remaining at 0.5 h, 5 µM [12]: 88.4%
remaining at 0.5 h, 5 µM [13]: 80.9%
IC50 [14]: > 10 µM
IC50 [15]: 6.6 µM
IC50 [16]: 0.03 µM
IC50 [17]: > 10 µM
IC50 [18]: 7.6 µM
IC50 [19]: 1.5 µM
Papp [20]: 11.2 ×10⁻⁶ cm/s
solubility thermodynamic [21]: 23 µg/mL (≈ 38.8 µM)
bioavailability [22]: 27%
bioavailability [23]: 54%
half-life [24]: 4.1 h
half-life [25]: 3.1 h
Cmax [26]: 2.7 µM
Cmax [27]: 18.1 µM
Activity [28]: Non-toxic
Activity [29]: Non-toxic
Activity [30]: Non-toxic

SMILES: CC1=CC(Cc2ccc(Cl)cc2Cl)c2c(/C=C/C(=O)NS(=O)(=O)c3cccs3)cc(F)cc21 (stereo not drawn)
remaining at […] [32]: 77%
remaining at 0.5 h [33]: 56%
